Test results from ChEMBL document CHEMBL3808334, “Synthesis and in vitro evaluation of novel triazine analogues as anticancer agents and their interaction studies with bovine serum albumin” (Eur J Med Chem, 2016).

Key:
Format in all cases: functional
[1] = Growth inhibition of human SW620 cells assessed as cell growth at 10 uM incubated for 48 hrs by sulforhodamine B assay; details: SW-620, 48 h, read-out: Activity
[2] = Growth inhibition of human HCT116 cells assessed as cell growth at 10^-5 M incubated for 48 hrs by sulforhodamine B assay; details: HCT-116, 48 h, read-out: Activity
Procedure, shortened: (§1)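 Cells seeded at 5,000–40,000/well according to doubling time and preincubated 24 h at 37 °C, 5% CO2. Time-zero plates were TCA-fixed. DMSO concentrate was diluted in medium with 50 µg/ml gentamicin to give five concentrations (10-fold or ½ log steps), then exposed 48 h. Cells were TCA-fixed, stained with 0.4% SRB and read at 515 nm. Percent growth was taken against time-zero and control; GI50, TGI and LC50 derived.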

[3] = system: MDA-MB-468; assay: Growth inhibition of human MDA-MB-468 cells assessed as cell growth at 10^-5 M incubated for 48 hrs by sulforhodamine B assay; details: MDA-MB-468, 48 h, read-out: Activity
[4] = system: SR; assay: Growth inhibition of human SR cells assessed as cell growth at 10^-5 M incubated for 48 hrs by sulforhodamine B assay; details: read-out: Activity
[5] = system: SK-MEL-5; assay: Growth inhibition of human SK-MEL-5 cells assessed as cell growth at 10^-8 M incubated for 48 hrs by sulforhodamine B assay; details: SK-MEL-5, 48 h, read-out: Activity
[6] = Growth inhibition of human HCT116 cells assessed as cell growth at 10^-8 M incubated for 48 hrs by sulforhodamine B assay; details: HCT-116, 48 h, read-out: Activity; procedure, shortened: as §1
[7] = system: NCI-H522; assay: Growth inhibition of human NCI-H522 cells assessed as cell growth at 10 uM incubated for 48 hrs by sulforhodamine B assay; details: NCI-H522, 48 h, read-out: Activity
[8] = Growth inhibition of human BT549 cells assessed as cell growth at 10^-4 M incubated for 48 hrs by sulforhodamine B assay; details: BT-549, 48 h, read-out: Activity
Procedure, shortened: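 Five-dose assay: five concentrations from 10-fold or ½-log serial dilutions. Cells are plated at 5,000–40,000 per well according to doubling time, grown 24 h, then exposed 48 h at 37 °C, 5% CO₂. Fixed with cold 50% TCA (final addition) for 60 min at 4 °C and stained with 0.4% SRB in 1% acetic acid. Bound dye is solubilized in 10 mM Tris base and read at 515 nm. GI₅₀ is where [(Ti−Tz)/(C−Tz)]×100 = 50, with a time-zero plate as Tz.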

[9] = system: T47D; assay: Growth inhibition of human T47D cells assessed as cell growth at 10^-8 M incubated for 48 hrs by sulforhodamine B assay; details: read-out: Activity
[10] = system: U-251; assay: Growth inhibition of human U251 cells assessed as cell growth at 10^-6 M incubated for 48 hrs by sulforhodamine B assay; details: U-251, 48 h, read-out: Activity
[11] = system: NCI-H226; assay: Growth inhibition of human NCI-H226 cells assessed as cell growth at 10^-7 M incubated for 48 hrs by sulforhodamine B assay; details: NCI-H226, 48 h, read-out: Activity
[12] = Growth inhibition of human SF539 cells assessed as cell growth at 10^-6 M incubated for 48 hrs by sulforhodamine B assay; details: SF-539, 48 h, read-out: Activity

c1ccc(-c2nc(Nc3ccc(-c4nc5ccccc5[nH]4)cc3)nc(N3CCOCC3)n2)cc1
growth at 10 µM [1]: -82.9% | growth at 10 µM [2]: -61% | growth at 10 µM [3]: -57% | growth at 10 µM [4]: -26% | growth at 0.01 µM [5]: 101% | growth at 0.01 µM [6]: 99% | growth at 10 µM [7]: -68.2% | growth at 100 µM [8]: -80% | growth at 0.01 µM [9]: 103% | growth at 1 µM [10]: 28% | growth at 0.1 µM [11]: 120% | growth at 1 µM [12]: 74%

Fc1ccc(-c2nc(Nc3ccc(-c4nc5ccccc5[nH]4)cc3)nc(N3CCOCC3)n2)cc1
growth at 10 µM [1]: 3.57% | growth at 10 µM [2]: -84% | growth at 10 µM [3]: -14% | growth at 10 µM [4]: -15% | growth at 0.01 µM [5]: 98% | growth at 0.01 µM [6]: 90% | growth at 10 µM [7]: 11.9% | growth at 100 µM [8]: -28% | growth at 0.01 µM [9]: 101% | growth at 1 µM [10]: 70% | growth at 0.1 µM [11]: 111% | growth at 1 µM [12]: 80%

Clc1ccc(-c2nc(Nc3ccc(-c4nc5ccccc5[nH]4)cc3)nc(N3CCOCC3)n2)cc1
growth at 10 µM [1]: -74.2% | growth at 10 µM [2]: -76% | growth at 10 µM [3]: -71% | growth at 10 µM [4]: -21% | growth at 0.01 µM [5]: 100% | growth at 0.01 µM [6]: 99% | growth at 10 µM [7]: -73.9% | growth at 100 µM [8]: -13% | growth at 0.01 µM [9]: 99% | growth at 1 µM [10]: -56% | growth at 0.1 µM [11]: 106% | growth at 1 µM [12]: 31%

c1ccc2[nH]c(-c3ccc(Nc4nc(N5CCCCC5)nc(N5CCOCC5)n4)cc3)nc2c1
growth at 10 µM [1]: 5.3% | growth at 10 µM [2]: -67% | growth at 10 µM [3]: -24% | growth at 10 µM [4]: -14% | growth at 0.01 µM [5]: 97% | growth at 0.01 µM [6]: 100% | growth at 10 µM [7]: 9.25% | growth at 100 µM [8]: -50% | growth at 0.01 µM [9]: 93% | growth at 1 µM [10]: 76% | growth at 0.1 µM [11]: 84% | growth at 1 µM [12]: 89%
